T cruzi repl – blocks replication of Trypanosoma cruzi. T. cruzi beta-gal in NIH3T3, luminescence, 90 h. inhibition, % (concentration not given with the values). 1.4% of 300,000 active;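 active = mean inhibition across valid replicates above about 55%, limit read from the data; inconclusive = mean below that limit but half or more replicates reach it; inactive = mean below it, under half of replicates reach it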;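 also: signal also drops with host cell toxicity which is not excluded here; 0% = plate median of DMSO wells and 100% = zero luminescence signal; higher percent means less beta-gal luminescence so fewer parasites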
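compound dosing = single 50 nL compound addition per well in DMSO | material = NIH/3T3 host cells with β-galactosidase reporter T. cruzi | input = 5,000 host fibroblasts per well | timing = ≥90 h infection period, 3 h prior cell attachment | read-out basis = percent inhibition of parasite-derived β-gal signal | detection = GalScreen β-gal luminescence, detergent lysis, 60 min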
pCIP destab – compounds decreasing mouse p/CIP protein stability | Q05BA5 | F442A p/CIP-EGFP cells, EGFP fluorescence, 16 h | decrease of EGFP signal, % at 10 µM | 0.01% of 290,000 active | AID 1984;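 active = EGFP signal decrease of at least 30% at 10 µM or well 3 SD below plate mean, unless failing retest; inactive = the rest, including hits failing retest or dose response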
Target sequence (Q05BA5 1-1403): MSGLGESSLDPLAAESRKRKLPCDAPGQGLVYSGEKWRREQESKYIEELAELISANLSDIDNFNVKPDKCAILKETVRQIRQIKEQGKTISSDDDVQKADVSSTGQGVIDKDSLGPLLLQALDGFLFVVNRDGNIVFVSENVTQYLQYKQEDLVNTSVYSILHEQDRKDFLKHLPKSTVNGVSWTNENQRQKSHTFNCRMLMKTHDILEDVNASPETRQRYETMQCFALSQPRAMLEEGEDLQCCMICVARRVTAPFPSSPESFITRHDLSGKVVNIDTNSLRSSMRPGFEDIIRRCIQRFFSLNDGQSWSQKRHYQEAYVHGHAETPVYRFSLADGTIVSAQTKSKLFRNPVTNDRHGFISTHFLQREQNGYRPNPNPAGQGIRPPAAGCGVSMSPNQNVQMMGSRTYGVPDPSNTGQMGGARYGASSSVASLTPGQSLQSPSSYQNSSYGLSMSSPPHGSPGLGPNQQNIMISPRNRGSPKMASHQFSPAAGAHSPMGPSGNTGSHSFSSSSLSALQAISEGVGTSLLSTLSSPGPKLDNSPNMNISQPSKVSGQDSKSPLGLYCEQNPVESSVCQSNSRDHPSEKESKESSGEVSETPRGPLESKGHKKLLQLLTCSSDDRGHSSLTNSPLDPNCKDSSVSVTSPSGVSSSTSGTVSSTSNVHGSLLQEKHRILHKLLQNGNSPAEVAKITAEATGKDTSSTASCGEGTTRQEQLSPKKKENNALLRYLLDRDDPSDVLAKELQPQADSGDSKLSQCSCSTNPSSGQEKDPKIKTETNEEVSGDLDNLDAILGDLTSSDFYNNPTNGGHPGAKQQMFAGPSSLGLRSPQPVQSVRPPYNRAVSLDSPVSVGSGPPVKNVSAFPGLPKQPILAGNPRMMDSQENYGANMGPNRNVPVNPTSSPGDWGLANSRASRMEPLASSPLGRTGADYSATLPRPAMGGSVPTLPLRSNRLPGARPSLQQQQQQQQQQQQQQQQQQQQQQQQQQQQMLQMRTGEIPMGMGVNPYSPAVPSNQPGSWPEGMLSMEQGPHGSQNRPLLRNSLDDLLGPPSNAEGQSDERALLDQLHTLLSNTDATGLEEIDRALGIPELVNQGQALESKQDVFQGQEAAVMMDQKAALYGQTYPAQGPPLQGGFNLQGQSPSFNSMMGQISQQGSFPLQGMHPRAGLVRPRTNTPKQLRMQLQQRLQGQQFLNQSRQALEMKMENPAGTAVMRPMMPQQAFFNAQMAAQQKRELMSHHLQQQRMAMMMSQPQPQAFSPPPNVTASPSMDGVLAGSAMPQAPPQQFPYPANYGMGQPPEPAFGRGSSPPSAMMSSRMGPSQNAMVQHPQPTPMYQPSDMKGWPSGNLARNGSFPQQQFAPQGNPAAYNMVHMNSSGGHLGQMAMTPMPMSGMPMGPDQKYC
Cardio protect – protects H9c2 cardiomyocytes from peroxide injury; protection from H2O2 cell death, % at 20 µM; H2O2 injury protection, ATPLite, 2 h; 0.63% of 360,000 active;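 active = compounds giving at least 50% protection of heart cells from peroxide-induced death in the single-dose screen, raw or plate-pattern-corrected value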;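 also: 0% = DMSO wells with peroxide and 100% = DMSO wells without peroxide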
Fh CTSL1 inh – counter-screen for PFM18AAP inhibitors: inhibitors of F. hepatica cathepsin L1; inhibition, % at 5.96 µM; 0.49% of 300,000 active; recombinant F. hepatica cathepsin L1, Z-Leu-Arg-MCA fluorescence;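 active = inhibition above the mean of all tested compounds plus 3 SD, set per screening campaign, cut at about 17% in these data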;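 also: 0% = plate median of test compound wells and 100% = 1 µM Z-Phe-Ala-diazomethylketone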
PP5 inh – inhibitors of human protein phosphatase 5 (PP5). P53041. purified PP5c, OMFP substrate fluorescence. inhibition, % at 6.7 µM. 0.18% of 320,000 active. AID 1987;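 active = inhibition above the campaign's mean inhibition across all tested compounds plus 3 SD, cut at about 9.5% in these data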;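 also: 0% = DMSO only and 100% = 100 µM cantharidin control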
GASC-1 inh – human JMJD2C demethylase inhibition; inhibition, % at 2.35 µM; Q9H3R0; 0.069% of 330,000 active; AID 2099; GST-JMJD2C(1-420) H3K9me3 demethylation, DELFIA europium;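 active = more than half of a compound's replicate wells show inhibition beyond 50%, single wells judged on their own value; inconclusive = some, but no more than half, of replicates pass 50% inhibition; inactive = no replicate passes 50% inhibition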;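 also: signal counts dimethyl H3K9 product captured on neutravidin plate; 0% = median of DMSO wells and 100% = 0.3 times that DMSO median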
Active calls of the source: *; i = inactive; ? = inconclusive; . = no result given. This is a sample that favours compounds with a hit; in the whole collection about 2.4% have one here.

SMILES | T cruzi repl | pCIP destab | Cardio protect | Fh CTSL1 inh | PP5 inh | GASC-1 inh
CC(C)(C)OC(=O)NCCCC[C@H](NC(=O)c1[nH]cnc1C(=O)Nc1ccc(Cl)cc1)C(=O)OC(C)(C)C | 48.6 | -15.4 | 20.8 | 4.6 | 8.9 | -4.5
CC(=O)N/C(=C\c1ccccc1)C(=O)OCc1ccc(F)cc1 | -2.7 | -8.4 | -3.4 | . | . | 77.5
COc1ccccc1NC(=O)CSc1ccc2nnc(-c3ccc(C)cc3)n2n1 | 5.4 | -15.6 | 69.2* | 5.3 | 0.9 | -12.6
CCCNC(=O)C1(C)CCCN(Cc2ccc3ccccc3c2)C1 (stereo not drawn) | . | . | -7.0 | . | . | .
O=C(CN1C(=O)NC2(CCCCCC2)C1=O)N1CCCCC1 | . | . | -3.6 | . | -2.1 | 0.6
COc1ccc(-n2cc(-c3ccc(OC(F)F)cc3)[n+]3c2CCCCC3)cc1 | 59.4* | -29.9 | -29.5 | -6.7 | -1.1 | -2.0
C[C@]12c3[nH]c4ccccc4c3CCN1C(=O)C(CC(=O)NCCN1CCOCC1)C[C@@H]2C(=O)N1CCCCC1 (stereo partly drawn) | . | . | 0.8 | . | . | 34.6
COc1ccc(NC(=O)c2cc(-c3ccc(OC)c(OC)c3)nc3ccccc23)c(OC)c1 | 11.1 | -0.5 | 66.2* | 1.9 | 0.6 | 3.6
COc1cc(OC)cc(C(=O)N[C@H](C(=O)OCC(=O)c2ccc(F)cc2)C(C)C)c1 | . | -30.7 | -0.9 | 17.6* | 4.1 | .
c1ccc2c(c1)ccn2CCCN1CCCCC1 | . | . | 3.7 | . | . | .
COc1cc(/C=C(/C#N)c2nc3ccccc3[nH]2)ccc1OCc1ccc(C(=O)O)o1 | 0.4 | -17.0 | -0.4 | 19.6* | 5.5 | 16.3
COc1cc2c(cc1OC)C(c1cc(Br)ccc1F)N(C(=O)CCl)CC2 (stereo not drawn) | 64.9* | -0.8 | -3.8 | 88.6* | 4.4 | 3.2
Cc1cnccc1CN(C)Cc1cn(C)nc1-c1cccc(Cl)c1 | -12.7 | -6.9 | 7.5 | 2.6 | -2.0 | 2.4
COc1ccc2c(c1OC)C(=O)N1c3ccccc3C(=O)N(c3ccccc3)C21 (stereo not drawn) | 10.4 | 4.1 | 53.5* | -0.2 | 4.1 | -31.5
O=C(N/N=C/c1cn(-c2ccccc2)nc1-c1cccs1)c1ccccc1F | -16.1 | 7.3 | 75.7* | -1.4 | 4.5 | 1.4
COc1cc(NC(=O)Cn2ncc(Cl)c(Cl)c2=O)c(C)cc1[N+](=O)[O-] | 84.5* | -5.4 | -26.3 | . | . | 3.0
CCCCOc1ccc(S(=O)(=O)N2CCN(c3ccc(N4CCN(CC)CC4)nn3)CC2)cc1 | 30.1 | . | -8.4 | 18.0* | 2.4 | 0.7
COc1cccc(CNCCc2c[nH]c3ccccc23)c1OCc1ccccc1 | 42.2 | 4.8 | -11.9 | 4.1 | 1.9 | 0.5
N#Cc1c(N2CCOCC2)nc(-c2ccco2)c2c1CCCC2 | 30.8 | -6.7 | 19.8 | 42.0* | 3.0 | 7.0
CCCCN(CC)CCNC(=O)c1nn(-c2ccc(OC)cc2)c(=O)c2c1c1ccccc1n2C | 57.4* | -1.2 | -6.8 | -1.1 | 3.8 | 0.2
Cc1cc(N=Cc2c(O)ccc3cc(Br)ccc23)no1 | -6.5 | -10.5 | 65.8* | -2.5 | -0.2 | -5.8
CCC(C(=O)NCc1cccs1)n1nc(C)n2c(cc3occc32)c1=O (stereo not drawn) | 2.8 | 11.4 | -3.9 | 1.3 | 1.5 | 11.0
Cc1c(NC(=O)c2ccc(-c3ccc([N+](=O)[O-])cc3Cl)o2)c(=O)n(-c2ccccc2)n1C | 56.5* | -15.9 | -1.7 | -0.6 | 0.1 | 2.7
CCOC(=O)c1cc(C#N)c(N2CCN(C)CC2)nc1-c1ccccc1 | 56.9* | -16.1 | 0.7 | 1.0 | 0.3 | 31.8
O=c1cc(C(F)(F)F)nc(SC/C=C/c2ccccc2)[nH]1 | -15.0 | -13.0 | -12.2 | 1.4 | -0.3 | -1.6
SMILES | T cruzi repl | pCIP destab | Cardio protect | Fh CTSL1 inh | PP5 inh | GASC-1 inh
Cc1c(O)ccc2c(-c3ccccc3)cc(=O)oc12 | -14.3 | -4.4 | 83.9* | -0.9 | -1.6 | 15.5
CCN(CC)c1ccc(/C=N/NC(=O)OC)c(O)c1 | . | -13.8 | -6.9 | 6.5 | -1.6 | 15.8
COc1ccc(-c2cc(=O)oc3c(C)c(O)ccc23)cc1 | -23.5 | 5.2 | 33.6 | -4.2 | 0.6 | 7.4
Cc1ccc(CNC(=O)CSc2ncc(C(=O)Nc3ccccc3)c(=O)n2C)cc1 | 0.9 | . | -5.7 | 8.0 | -0.4 | 0.8
Clc1ccc(OCCOCCN2CCCCC2)c(Br)c1 | 59.1* | 5.4 | 9.5 | 3.9 | -0.1 | 7.7
CC(OC(=O)c1ccc(-c2ccc(O)cc2)cc1)C(=O)NC1CCCCC1C (stereo not drawn) | -0.2 | . | -14.8 | 3.0 | 1.3 | 3.2
O=C(NCc1cccs1)C1CCCN(C(=O)Nc2ccccc2)C1 (stereo not drawn) | -12.7 | -12.5 | -3.9 | -1.3 | 3.6 | 6.5
Cc1ccc(S(=O)(=O)N(C(=O)c2ccncc2)c2ccc(OC(=O)c3ccncc3)cc2)c(C)c1 | 14.1 | -2.6 | 32.1 | -5.0 | -2.4 | -10.6
O=[N+]([O-])c1cccnc1S(=O)(=O)c1ccccc1 | 68.2* | -29.7 | -19.9 | 7.6 | 1.6 | -7.5
CC(C)(C)c1ccc(S(=O)(=O)/N=C2\C=C(NS(=O)(=O)c3ccccc3)C(=O)c3ccccc32)cc1 | -6.0 | -14.6 | -13.7 | -3.6 | 1.8 | 30.4
O=C(CN1C(=O)c2cccc([N+](=O)[O-])c2C1=O)N1CCc2ccccc2C1 | . | . | 2.9 | . | . | .
O=Cc1ccc(O)c2ncccc12 | 57.1* | -4.6 | -7.3 | . | . | -21.9
CCOC(=O)C1(Cc2ccccc2)CCN(Cc2cccc(OC)c2O)CC1 | 10.7 | 1.6 | -5.3 | 18.2* | -1.0 | -6.2
Cc1c(C(=O)Nc2c(C)n(C)n(-c3ccccc3)c2=O)oc2ccc(Cl)cc12 | -5.9 | -5.7 | -3.4 | 0.7 | -0.1 | 5.3
CCc1ccc(N/C(SCc2cccc(F)c2)=C(/C#N)C(=O)NCc2ccco2)cc1 | 57.1* | -5.4 | -10.6 | -0.5 | 1.4 | -4.8
COc1ccc(C(CNC(=O)c2cccc(S(=O)(=O)NCc3ccccc3)c2)N(C)C)cc1 (stereo not drawn) | 7.3 | -21.8 | 0.0 | -1.6 | 3.4 | -4.8
Cc1cccc(OCC(=O)N(Cc2ccccc2)c2c(N)n(Cc3ccccc3)c(=O)[nH]c2=O)c1 | . | . | -0.6 | . | -2.9 | -3.2
COc1ccc2c(c1OC)C(=O)N1c3ccccc3C(=O)N(c3ccc(F)cc3)C21 (stereo not drawn) | -7.5 | 8.3 | 39.7 | 1.7 | -1.2 | -6.9
Cc1ccc(S(=O)(=O)NCCn2cnc([N+](=O)[O-])n2)cc1 | 59.8* | -13.0 | -0.6 | 6.6 | -0.3 | -2.5
CCCCN(CC)CCNC(=O)CCC(=O)Nc1ccc2nc(N3CCN(C)CC3)cc(C)c2c1 | 39.4 | 4.2 | -2.1 | 1.1 | 3.2 | 47.2
Cc1cccc(N2CCN(C(=O)CCCn3c(=S)[nH]c4cc5c(cc4c3=O)OCO5)CC2)c1C | 57.3* | -25.2 | -3.0 | 1.1 | 0.1 | -1.2
CCN1C(=O)/C(=C/c2nc3ccccc3c(=O)n2-c2ccccc2)c2ccccc21 | 45.3 | -15.7 | 50.9* | 0.7 | 1.1 | -0.5

Screens (PubChem BioAssay)
